From PubChem BioAssay
Sampled rows, rich in hits. Any-hit rate of the full collection: about 3.6%.
EBNA-1 inh: blocks EBNA-1 binding to DNA; EBNA-1 DNA binding, fluorescence polarization; 300,000 tested, 0.34% active; inhibition, % at 14.8 µM; in the data active = inhibition above about 28%
NR3A LBD binder: modulates the human NR3A ligand-binding domain. AID 1259313. NR3A LBD differential scanning fluorimetry, Tm shift; 0% = protein alone, 100% = glycine-bound protein. 340,000 tested, 2.5% active. Tm shift relative to glycine control, % at 25 µM;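 active = melting temperature shift of at least 10% of the positive control shift, at one fixed dose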
ZTA counter: ZTA (EBV) inhibition in EBNA-1 counter-screen; ZTA-DNA binding, fluorescence polarization; inhibition, % at 11 µM; 320,000 tested, 0.15% active; AID 2234; in the data active = inhibition above about 33%
Target sequence (P03206 whole entry, looked up): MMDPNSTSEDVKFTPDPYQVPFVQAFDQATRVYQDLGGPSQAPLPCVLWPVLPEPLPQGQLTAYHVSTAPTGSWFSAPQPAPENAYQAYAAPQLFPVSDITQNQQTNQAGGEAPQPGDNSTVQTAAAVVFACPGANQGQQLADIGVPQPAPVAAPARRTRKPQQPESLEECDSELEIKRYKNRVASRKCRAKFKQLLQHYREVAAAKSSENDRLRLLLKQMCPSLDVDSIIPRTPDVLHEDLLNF
NS3 helicase inh: HCV NS3 helicase inhibition. NS3 helicase DNA unwinding, Cy5 molecular beacon fluorescence. inhibition, % at 10.9 µM. 290,000 tested, 0.56% active. AID 1800;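 active = inhibition above the mean of all tested compounds plus 3 SD, set per campaign, cut at about 35% in these data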;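 also: 0% = DMSO wells and 100% = thioflavine S control wells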
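System: NS3 helicase fragment of HCV / Schedule: 1 h at 25 °C / Control set: DMSO alone as 0% and 110 µM thioflavine S as 100% / Reagent: Cy5/quencher beacon DNA duplex and ATP to start / Technique: Cy5 fluorescence / Replication: singlicate / Evaluation: % inhibition of end-to-start signal ratio versus controls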
FID counter: counter-screen for HCV NS3 helicase inhibitors: DNA intercalator displacement. inhibition, % at 7.9 µM. DNA fluorescent intercalator displacement, fluorescence. 290,000 tested, 0.17% active; in the data active = inhibition above about 37%;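 also: 0% = vehicle and 100% = reference compound; higher means more ethidium bromide displaced from hairpin DNA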
FGF22 binding-1: binders of recombinant human FGF22 by thermal shift. activity (Tm shift, normalised), % at 9.99 µM. SYPRO orange fluorescence; percent of sucrose octasulfate shift, DMSO zero. 340,000 tested, 1.5% active. Q9HCT0. AID 651658;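 active = mean Tm shift, scaled 0 neutral to 100 positive control, at about 1.3% or above, every replicate too, limit read from the data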
Target sequence (Q9HCT0 whole entry, looked up): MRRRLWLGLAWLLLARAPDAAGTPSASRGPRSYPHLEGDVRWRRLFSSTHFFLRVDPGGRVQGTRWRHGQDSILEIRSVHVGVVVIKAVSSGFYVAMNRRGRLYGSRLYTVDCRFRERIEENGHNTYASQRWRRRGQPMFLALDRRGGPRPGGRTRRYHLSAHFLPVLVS
FGF22 binding-2: FGF22 (human) binding in thermal shift; 1,000 tested, 2% active; shares compounds with FGF22 binding-1; AID 720646; thermal shift activity, °C (ΔTm) at 38 µM; recombinant FGF22 thermal shift, SYPRO orange fluorescence;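 active = fitted rise in melting shift crosses a set limit at or below the top valid dose tested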
TSA no protein: shows thermal shift signal without protein, FGF22 counter-screen; 1,000 tested, 2% active; AC50, µM (top dose mostly 38 µM); compound-only SYPRO orange thermal shift counter-screen, no protein; shares compounds with FGF22 binding-1;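 active = rising signal whose fitted curve reaches the 0.54 level within the top valid dose, showing a melting point, actives reach about 13 µM in these data; inactive = the rest, including activity in the opposite direction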; also: value is where the raw curve crosses a fixed level and not half-maximal
* hit, by the source's call; i = inactive; . = no result shown; [ ] = another dose, or the depositor's remark.

SMILES | EBNA-1 inh | NR3A LBD binder | ZTA counter | NS3 helicase inh | FID counter | FGF22 binding-1 | FGF22 binding-2 | TSA no protein
COC12CC(=O)C(C(C)=O)=C(O)C1(C)c1c(O)c(C)c(O)c(C(C)=O)c1O2 (configuration not stated) | . | . | . | . | . | 1.4* | 0.14 | i
CC(C)CC(=O)Nc1ccc(C(=O)CN2C(=O)NC3(CCOc4ccccc43)C2=O)cc1 (configuration not stated) | 3 | -9 | -12 | . | . | 1.9* | -0.16 | i
CCNC(=O)[C@@H]1[C@@H](CO)[C@@H]2Cn3c(ccc(-c4cncnc4)c3=O)[C@@H]2N1Cc1ccc2c(c1)OCO2 | . | . | . | . | . | 0 | . | .
CC(C)C[C@H]1CNC(=S)N1C[C@H]1CCCN1C[C@H](CC(C)C)N1C[C@H](Cc2ccc(O)cc2)N(CC2CCCCC2)C1=S | . | . | . | . | . | 0 | . | .
Cc1cccc(NC(=O)c2ccc(-c3ccccc3[N+](=O)[O-])o2)c1 | -8 | 27* | -8 | -2 | 23 | 1.6* | 0.2 | i
COc1ccc(N2C(=O)C(CC(=O)Nc3ccccc3)N(Cc3ccccn3)C2=S)cc1 (configuration not stated) | 1 | 2 | 10 | -11 | -22 | 1.7* | -0.015 | i
COC(=O)c1cc(NC(=O)/C=C/c2ccc3c(c2)OCO3)cc(C(=O)OC)c1 | 8 | -6 | 8 | -1 | -3 | . | . | .
CC(=O)Nc1ccc(S(=O)(=O)Nc2nc3ccccc3nc2Nc2cccc(S(N)(=O)=O)c2)cc1 | -3 | 8 | 3 | 20 | -29 | 2.0* | 0.011 | i
Cc1cccc(S(=O)(=O)N2CCCCN3[C@H](CO)[C@H](c4ccc(C#CC5CC5)cc4)[C@H]3C2)c1 | . | . | . | . | . | 0 | . | .
COCCn1nnnc1C(c1cccc(OC)c1OC)N1CCN(C(=O)c2ccco2)CC1 (configuration not stated) | -4 | 1 | -1 | 5 | -17 | 0 | . | .
CC(C)NC(=O)N(C)C[C@H]1Oc2cc(C#Cc3ccccn3)ccc2S(=O)(=O)N([C@H](C)CO)C[C@H]1C | . | . | . | . | . | -1 | . | .
O=C(CN1C(=O)S/C(=C\c2ccc(-c3cc(C(=O)O)ccc3Cl)o2)C1=O)Nc1ccc2c(c1)OCO2 | . | . | . | 18 | -19 | 0 | . | .
Cc1cc(C(=O)Nc2cccc3c2O[C@@H](CN(C)Cc2ccc(Cl)c(Cl)c2)[C@@H](C)CN([C@H](C)CO)C3=O)n(C)n1 | . | . | . | . | . | 1 | . | .
C[C@@H]1CN([C@H](C)CO)S(=O)(=O)c2ccc(C3=CCCCC3)cc2O[C@H]1CN(C)C(=O)CN(C)C | . | . | . | . | . | 1.2* | 0.22[42 µM] | i
C[C@H](CO)N1C[C@H](C)[C@@H](CN(C)C(=O)C2CCC2)Oc2cc(C#C[C@@H](C)O)ccc2S1(=O)=O | . | . | . | . | . | 0 | . | .
O=S(=O)(/N=C(/Nc1nccs1)c1ccc(F)cc1)c1ccccc1 | . | 0 | . | . | . | 38* | -0.062 | i
COc1cc(/C=C2\CCn3c2nc2cc(C(=O)O)ccc2c3=O)ccc1OC(F)F | -9 | 3 | 7 | 7 | -16 | 1.4* | 0.17 | i
Cc1noc(C)c1S(=O)(=O)Nc1ccc2c(c1)C(=O)N([C@@H](C)CO)C[C@@H](C)[C@@H](CN(C)S(=O)(=O)c1ccc(F)cc1)OCCCC[C@@H](C)O2 | . | . | . | . | . | 0 | . | .
O=C(COc1ccccc1)NCC(=O)NC1CCCCC1 | 0 | -1 | 6 | 0 | -1 | 1.9* | 0.062 | i
O=C(Nc1ccccc1Cl)N1[C@H](CO)[C@@H]2c3ccccc3NC[C@@H]21 | . | . | . | . | . | 1.6* | 0.068 | i
CC(C(=O)O)n1ncc2ccccc2c1=O (configuration not stated) | -2 | 0 | -1 | -3 | -1 | 0 | . | .
O=C(C[C@H]1C=C[C@H](NC(=O)Nc2cc(F)ccc2F)[C@@H](CO)O1)Nc1ccc(-c2ccccc2)cc1 | . | . | . | . | . | 0 | . | .
O=[N+]([O-])c1ccc2nc(-c3ccccc3)[nH]c2c1 | 2 | 16* | 4 | 0 | 2 | 1.7* | -0.04 | i
COc1ccc(S(=O)(=O)N/N=C/c2ccc(OCCN3CCOCC3)c(OC)c2)cc1 | -2 | -1 | 0 | -16 | 0 | 0 | . | .
Cc1cccc(S(=O)(=O)N2CCCCN3[C@@H](CO)[C@@H](c4ccc(C#C[C@H](C)O)cc4)[C@@H]3C2)c1 | . | . | . | . | . | 1.3* | -0.087[42 µM] | i
SMILES | EBNA-1 inh | NR3A LBD binder | ZTA counter | NS3 helicase inh | FID counter | FGF22 binding-1 | FGF22 binding-2 | TSA no protein
O=C(Nc1ccc(C(F)(F)F)cc1)C1(c2ccccc2)CC1 | -3 | -2 | -4 | 2 | -1 | 0 | . | .
O=C(Nc1cccc(-c2cnc3ccccc3n2)c1)c1ccncc1 | -6 | -1 | 7 | -8 | -3 | 1.3* | 0.065 | i
Cc1ccc(S(=O)(=O)Nc2ccc3c(c2)C(=O)N([C@H](C)CO)C[C@@H](C)[C@@H](CN(C)Cc2ccccc2)OCCCC[C@@H](C)O3)cc1 | . | . | . | . | . | 0 | . | .
N#Cc1c(-c2ccccc2)nc(-c2ccncc2)[nH]c1=O | -5 | -2 | -15 | 2 | 0 | 1.6* | 0.14 | i
Cc1ccc(NC(=S)NCCc2ccc(F)cc2)c(C)c1 | -2 | -11 | -4 | 13 | -13 | . | . | .
O=C(NCCc1c[nH]c2ccccc12)C(=O)NCC1OCCCN1S(=O)(=O)c1ccc(F)cc1 (configuration not stated) | 7 | -6 | -4 | -16 | -17 | 0 | . | .
C[C@@H]1CCCCO[C@@H](CN(C)S(=O)(=O)c2cn(C)cn2)[C@H](C)CN([C@@H](C)CO)C(=O)c2cc(NS(C)(=O)=O)ccc2O1 | . | . | . | . | . | 0 | . | .
CC(C)(C)NC(=O)N1CCC(CO)(Cc2ccccc2Cl)CC1 | 2 | 0 | 13 | -8 | -7 | 1.5* | -0.031 | i
COCCNC(=O)CCc1nnc2ccc(N3CCC(C)CC3)nn12 | 12 | 0 | 9 | 10 | -18 | 1.6* | 0.037 | i
O=C(Nc1nc2ccccc2s1)c1ccccc1[N+](=O)[O-] | -13 | -1 | 6 | -7 | 11 | 0 | . | .
CCCSc1ncnc2[nH]ncc12 | . | -4 | . | . | . | 46* | 0.1 | i
CC=Cc1ccc2n(c1=O)C[C@H]1[C@H](CO)[C@@H](C(=O)NC3CCC3)[C@@H]2N1Cc1ccccc1 (mixture of isomers) | . | . | . | . | . | 0 | . | .
C[C@H](CO)N1C[C@H](C)[C@H](CN(C)C(=O)Nc2ccccc2)Oc2ccc(NS(C)(=O)=O)cc2C1=O | . | . | . | . | . | 0 | . | .
